Compound activity (PubChem BioAssay)
Rows were chosen to be rich in hits. Some 2.3% of all compounds tested hit in one or more screens of this group.
NPY-Y2 PAM-ag – human NPY-Y2 potentiation or agonism, primary screen. 220,000 compounds, 0.45% hits. AID 1359. activation, % at 3.6 µM. cells expressing NPY-Y2, potentiator/agonist read-out; in the data active = activation above about 27%;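 also: cells stimulated with NPY near EC25 plus isoproterenol at EC100; 0% = vehicle plus submaximal agonist and 100% = vehicle plus saturating agonist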
Tb hexokinase – T. brucei hexokinase 1 inhibition; recombinant TbHK1, G6PDH-coupled NADH A340; inhibition, % at 10 µM; 220,000 compounds, 0.11% hits;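 active = inhibition of 50% or more in the single-dose primary screen; inactive = inhibition below 50%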
NPY-Y2 antag – antagonists of human neuropeptide Y receptor Y2; P49146; NPY-Y2 expressing cells, antagonist mode; inhibition, % at 2.7 µM; 140,000 compounds, 0.99% hits; AID 793; in the data active = inhibition above about 17%;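 also: 0% = vehicle with agonist challenge and 100% = reference antagonist with challenge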
NPY1 pot ag – human NPY-Y1 potentiation or agonism, primary screen. activation, % at 3.6 µM. AID 1304. 220,000 compounds, 0.37% hits. NPY-Y1 expressing cells, potentiator/agonist activation; in the data active = activation above about 33%, passing the limit was not always enough;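 also: cells stimulated with NPY at EC10 then isoproterenol at EC100; 0% = low agonist plus stimulus and 100% = saturating agonist plus stimulus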
Target sequence (P25929 whole entry, looked up): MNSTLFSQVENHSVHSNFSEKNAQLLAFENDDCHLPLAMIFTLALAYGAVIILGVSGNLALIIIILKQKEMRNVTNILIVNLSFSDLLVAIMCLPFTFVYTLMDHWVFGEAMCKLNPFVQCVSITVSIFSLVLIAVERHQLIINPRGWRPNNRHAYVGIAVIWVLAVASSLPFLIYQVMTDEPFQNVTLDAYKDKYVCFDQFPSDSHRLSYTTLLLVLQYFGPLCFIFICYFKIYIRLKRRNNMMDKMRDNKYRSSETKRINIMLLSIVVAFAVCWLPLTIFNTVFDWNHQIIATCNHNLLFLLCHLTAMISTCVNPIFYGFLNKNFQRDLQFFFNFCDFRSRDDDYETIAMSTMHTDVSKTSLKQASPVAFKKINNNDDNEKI
NPY Y1 blocker – blocks the human neuropeptide Y Y1 receptor | P25929 | HEK293-CNG Y1 cells, membrane potential fluorescence; NPY at EC95, then isoproterenol | inhibition, % at 3.6 µM | 200,000 compounds, 1% hits | AID 1040;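 active = inhibition above the campaign mean inhibition of all tested compounds plus 3 SD, cut at about 20% in these data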;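 also: 0% = DMSO wells given NPY plus isoproterenol and 100% = isoproterenol alone without NPY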
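Material: HEK293 cells co-expressing NPY Y1 receptor and cyclic-nucleotide gated channel. Timing: compound incubation 1 h at room temperature, readout 45 min post-stimulation. Signal: fluorescence, membrane potential probe.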
Calpain2 inh – inhibitors of pig calpain II; purified calpain II, fluorogenic peptide substrate, 30 min; inhibition, % at 16 µM; 220,000 compounds, 0.37% hits; AID 1236;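 active = inhibition above about 50%, limit read from the data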
The depositor's hits bear a star.

How did Cc1ccc(NC(=O)c2cc(-c3ccccc3)nn2-c2ccccc2)cc1 do in these assays?
NPY-Y2 PAM-ag: 15.9; Tb hexokinase: 20.6; NPY-Y2 antag: 1.7; NPY1 pot ag: 32.6; NPY Y1 blocker: 1.6; Calpain2 inh: 3.3

Results for Cc1nc(N2CCN(c3ccccc3)CC2)nc2c1C(=O)CC(C)C2 (configuration not stated) ?
NPY-Y2 PAM-ag: 5.1; Tb hexokinase: -10.5; NPY-Y2 antag: 4.0; NPY1 pot ag: -13.7; NPY Y1 blocker: 14.1; Calpain2 inh: 72.5*

How did CN1CCN(S(=O)C23CC4CC(CC(C4)C2)C3)CC1 (configuration not stated) do in these assays?
NPY-Y2 PAM-ag: -15.6; Tb hexokinase: -2.2; NPY-Y2 antag: 1.8; NPY1 pot ag: -18.8; NPY Y1 blocker: 3.4; Calpain2 inh: -10.8

Results for CCCC1Cc2c(sc(NC(=S)NC(=O)c3ccccc3)c2C#N)CO1 (configuration not stated) ?
NPY-Y2 PAM-ag: -1.1; Tb hexokinase: 7.1; NPY-Y2 antag: 2.4; NPY1 pot ag: -29.0; NPY Y1 blocker: 0.9; Calpain2 inh: 53.4*

How did CCc1ccc(C(C(=O)NC(C)(C)CC)N(Cc2ccco2)C(=O)Cn2nnc3ccccc32)cc1 (configuration not stated) do in these assays?
NPY-Y2 PAM-ag: -149.5; Tb hexokinase: -11.7; NPY-Y2 antag: 51.4*; NPY1 pot ag: -117.4; NPY Y1 blocker: 54.5*; Calpain2 inh: -6.5

How did N#C/C(=N\Nc1cccc(Cl)c1)C(=O)c1ccccc1 do in these assays?
NPY-Y2 PAM-ag: 25.1; Tb hexokinase: -19.4; NPY-Y2 antag: 5.1; NPY1 pot ag: 38.4; NPY Y1 blocker: 7.4; Calpain2 inh: -62.4

What do the screens show for `O=[N+]([O-])c1cc(Cl)ccc1N1CCN(c2cccc(C(F)(F)F)c2)CC1`?
NPY-Y2 PAM-ag: -6.5; Tb hexokinase: 0.3; NPY-Y2 antag: 20.5*; NPY1 pot ag: 6.1; NPY Y1 blocker: 20.1*; Calpain2 inh: 16.1

What do the screens show for `Cc1ccc(-n2c(C)cc(/C=N/NC(=O)Cn3c4ccccc4c(=O)c4ccccc43)c2C)cc1`?
NPY-Y2 PAM-ag: 55.5*; Tb hexokinase: -6.8; NPY-Y2 antag: 0.9; NPY1 pot ag: 60.9*; NPY Y1 blocker: -5.3; Calpain2 inh: -74.9

What do the screens show for `CCC(NC(=O)c1ccccc1NC(=O)c1ccccc1)C(=O)NNC(=O)c1cccnc1` (configuration not stated)?
NPY-Y2 PAM-ag: -5.8; Tb hexokinase: 4.1; NPY1 pot ag: -7.3; Calpain2 inh: 10.8

What do the screens show for `Cc1ccc2nc(NC(=O)c3cc(-c4ccco4)nc4ccccc34)sc2c1`?
NPY-Y2 PAM-ag: -121.0; Tb hexokinase: -20.6; NPY-Y2 antag: 55.8*; NPY1 pot ag: -145.8; NPY Y1 blocker: 53.9*; Calpain2 inh: -376.9

Results for COCCCn1c(SCc2ccc(OC)cc2)nc2cc(OC)c(OC)cc2c1=N ?
NPY-Y2 PAM-ag: -0.6; Tb hexokinase: -7.4; NPY-Y2 antag: 2.6; NPY1 pot ag: 4.9; NPY Y1 blocker: 9.5; Calpain2 inh: -40.2

How did O=C1C(NS(=O)(=O)c2ccccc2)=C(N2CCN(c3ccc(F)cc3)CC2)C(=O)c2ccccc21 do in these assays?
NPY-Y2 PAM-ag: 86.8*; Tb hexokinase: -7.3; NPY1 pot ag: 88.6*; Calpain2 inh: -37.8

How did Oc1ccc(Br)cc1C=Nc1ccc(Cl)cc1 do in these assays?
NPY-Y2 PAM-ag: 7.4; Tb hexokinase: 1.8; NPY1 pot ag: 4.4; NPY Y1 blocker: 5.6; Calpain2 inh: 93.7*

How did N=c1n(Cc2ccccc2)c2ccccc2n1CC(O)COc1ccc(Cl)cc1Cl (configuration not stated) do in these assays?
NPY-Y2 PAM-ag: -16.2; Tb hexokinase: 25.9; NPY1 pot ag: -22.7; NPY Y1 blocker: 8.4; Calpain2 inh: 52.0*

What do the screens show for `COc1ccc(/C=C/C(=O)NC(=S)Nc2ccc(C(=O)O)cc2)cc1`?
NPY-Y2 PAM-ag: 11.9; Tb hexokinase: -2.8; NPY-Y2 antag: 2.4; NPY1 pot ag: 7.3; NPY Y1 blocker: -1.2; Calpain2 inh: 73.8*

What do the screens show for `O=C1c2ccccc2C(=O)c2c(NCCCN(CCO)CCO)cccc21`?
NPY-Y2 PAM-ag: 38.9*; Tb hexokinase: 6.8; NPY1 pot ag: 52.6*; NPY Y1 blocker: -13.1; Calpain2 inh: 6.7

How did Cc1ccc(OCC(O)Cn2c(=N)n(Cc3ccccc3)c3ccccc32)cc1 (configuration not stated) do in these assays?
NPY-Y2 PAM-ag: -22.6; Tb hexokinase: 12.6; NPY-Y2 antag: 31.7*; NPY1 pot ag: -42.9; NPY Y1 blocker: 23.4*; Calpain2 inh: -5.7

Results for Cc1ccc(Nc2nnc(SCC(=O)NCCN3C(=O)CSC3=O)s2)cc1C ?
NPY-Y2 PAM-ag: 11.3; Tb hexokinase: -8.1; NPY-Y2 antag: 1.0; NPY1 pot ag: -0.5; NPY Y1 blocker: 1.2; Calpain2 inh: -2.3

Results for O=c1[nH][nH]c(-c2ccccc2)c1C=Nc1ccc(OC(F)(F)F)cc1 ?
NPY-Y2 PAM-ag: -1.2; Tb hexokinase: -8.4; NPY1 pot ag: -8.7; NPY Y1 blocker: 4.7; Calpain2 inh: 7.6

Results for CC(C)(C)NCC(O)CON=C1c2ccccc2-c2ccccc21 (configuration not stated) ?
NPY-Y2 PAM-ag: 99.8*; Tb hexokinase: 4.0; NPY1 pot ag: 104.4*; NPY Y1 blocker: -4.5; Calpain2 inh: 21.5

How did Cn1c(=O)cc(C(=O)N/N=C/c2ccc(F)cc2)[nH]c1=O do in these assays?
NPY-Y2 PAM-ag: -15.2; Tb hexokinase: -40.0; NPY1 pot ag: 2.7; Calpain2 inh: 24.2

What do the screens show for `CC(=O)Nc1ccc(C(=O)c2ccccc2)cc1`?
NPY-Y2 PAM-ag: 0.2; Tb hexokinase: 0.8; NPY-Y2 antag: 8.8; NPY1 pot ag: -6.6; NPY Y1 blocker: 0.3; Calpain2 inh: 1.8

Results for O=C(O)C1CC1c1ccc(Br)cc1 (configuration not stated) ?
NPY-Y2 PAM-ag: -35.4; Tb hexokinase: -2.7; NPY-Y2 antag: 14.5; NPY1 pot ag: -42.5; NPY Y1 blocker: 31.1*; Calpain2 inh: -19.8

How did O=C(Nc1cccnc1)c1ccc2c(c1)C(=O)N(CC1CCCO1)C2=O (configuration not stated) do in these assays?
NPY-Y2 PAM-ag: -0.1; Tb hexokinase: -6.0; NPY1 pot ag: 6.5; NPY Y1 blocker: -5.4; Calpain2 inh: -2.5

What do the screens show for `N#CC1=C(N)Oc2cc(N)ccc2C1c1cccnc1` (configuration not stated)?
NPY-Y2 PAM-ag: 5.2; Tb hexokinase: -6.6; NPY-Y2 antag: -0.4; NPY1 pot ag: 13.5; NPY Y1 blocker: -1.8; Calpain2 inh: -20.8

How did COc1ccc(NC(=O)C2CCCN(S(=O)(=O)c3cccc4cccnc34)C2)c(OC)c1 (configuration not stated) do in these assays?
NPY-Y2 PAM-ag: -13.8; Tb hexokinase: 6.9; NPY-Y2 antag: 0.8; NPY1 pot ag: -6.6; NPY Y1 blocker: 1.1; Calpain2 inh: 124.0*
